Assay outcomes from PubChem.
Cneo AK release: causes C. neoformans cell lysis; 360,000 tested, 0.2% active; lysis activity, % at 15 µM; adenylate kinase release luminescence, 4 h; normalised: neutral wells 0, clomiphene wells 100;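 active = mean lysis activity across replicates of at least 80%, whatever share of replicates individually reach that level; inactive = mean lysis activity below 80%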
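Assay system: Cryptococcus neoformans yeast cells / Dosing: single-point compound dose / Timing: 4 h at 37 °C static, read 1 h later / Measured by: luminescence of released adenylate kinase using an AK detection reagent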
Ecoli rRNA inh: inhibitors of bacterial rRNA selective over humanized ribosomes | E. coli WT GFP vs humanized-ribosome RFP mutants, fluorescence, 24 h; hits give low values; DMSO median 0, no signal -100 | GFP signal change (wild-type ribosome), % (no concentration beside the values) | 350,000 tested, 1.6% active;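 active = significant combined selectivity score with lowered wild-type GFP, culture density cut under 30%, mutant RFP and density less affected; inactive = any of these conditions unmet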
RAD52 anneal inh: blocks human RAD52 DNA annealing | P43351 | recombinant RAD52 DNA annealing, FRET fluorescence | 360,000 tested, 0.46% active | inhibition, % at 18.7 µM;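 active = every replicate showing at least 50% inhibition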
PglD inh: PglD (C. jejuni) enzyme inhibition; purified PglD enzyme, DTNB colorimetric CoA detection; inhibition, % at 12.5 µM; 360,000 tested, 0.098% active; AID 602405; in the data active = inhibition above about 16%, passing the limit was not always enough
RAD54 branch: RAD54 (human) branch migration inhibition | Q92698 | 360,000 tested, 0.14% active | RAD54 Holliday junction branch migration, FAM/BHQ fluorescence | AID 602329 | inhibition, % at 10.4 µM;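 active = mean normalized replicate activity at least 40 and at least half of replicates scoring 40 or more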;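 also: 0% = median of neutral control wells and 100% = median of positive control wells; inhibitors cause a drop in the FAM fluorescence signal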
An asterisk follows results filed as active; ! = not active in a repeat. Compounds with a hit are over-represented: about 1.9% of the library has one in this group of screens.

Screening O=C(Cc1ccccc1)N1CCCC(c2nc(-c3ccc(S(=O)(=O)N4CCCC4)cc3)no2)C1 (configuration not stated) returned Cneo AK release -1.8, Ecoli rRNA inh -25.5*, RAD52 anneal inh -15.6, PglD inh -4.2 and RAD54 branch 5.4.
For COc1cc(/C=C2/SC(=S)N(CC(=O)O)C2=O)ccc1OC(=O)c1cccs1 the results were Ecoli rRNA inh -19.4* and RAD52 anneal inh -108.3.
Screening COc1ccc2sc3ccccc3c(=O)c2c1 returned Cneo AK release -4.3, PglD inh 1.4 and RAD54 branch 15.7.
For Fc1ccccc1CNC(=S)NCc1ccc(Cl)cc1 the results were Cneo AK release 194.2*, Ecoli rRNA inh -28.5, RAD52 anneal inh 8.6, PglD inh 0.1 and RAD54 branch 2.4.
Cc1cc(C)c(NC(=O)COC(=O)c2cc([N+](=O)[O-])ccc2N2CCOCC2)c(C)c1 was read as Cneo AK release -1.2, RAD52 anneal inh -24.9, PglD inh -4.3 and RAD54 branch -0.1.
For COc1ccc2nc(NC(C)=O)sc2c1 the results were Cneo AK release -4.6, PglD inh -3.8 and RAD54 branch -13.2.
`COc1ccc(S(=O)(=O)Nc2ccc3c(c2)C(=O)N([C@@H](C)CO)C[C@@H](C)[C@@H](CN(C)Cc2ccccc2)OCCCC[C@H](C)O3)cc1` gave Cneo AK release 1.4, Ecoli rRNA inh 0.9, PglD inh 0.8 and RAD54 branch 0.4.
COC(=O)c1ccc(COC(=O)[C@@H]2CC(O)CN2S(=O)(=O)c2ccccc2[N+](=O)[O-])cc1 (some centres not stated) was read as Cneo AK release -0.7, Ecoli rRNA inh -17.4*, RAD52 anneal inh -0.5, PglD inh -0.6 and RAD54 branch 10.6.
`CC(C)C[C@H]1CNC(=O)C(=O)N1C[C@@H]1CCCN1C[C@H](Cc1ccc(O)cc1)N1C[C@H](Cc2ccccc2)N(CC2CCCCC2)C(=O)C1=O` gave Ecoli rRNA inh -29.2* and RAD52 anneal inh -5.6.
CC(C)CC#Cc1cnc2c(c1)C(=O)N([C@@H](C)CO)C[C@@H](C)[C@H](CN(C)C(=O)c1cccnc1)O2 was read as Cneo AK release -1.5, Ecoli rRNA inh -2.8, RAD52 anneal inh 4.3, PglD inh 2.8 and RAD54 branch -7.5.
For Cc1cc(C)nc(N/N=C/C(Cl)=C/c2ccccc2)n1 the results were Ecoli rRNA inh -26.0* and RAD52 anneal inh -16.9.
`O=C(Cc1ccccc1)N1C[C@H]2[C@@H](c3ccccc31)[C@@H](CO)N2C(=O)c1cccc(F)c1` gave Cneo AK release 6.1, Ecoli rRNA inh 0.5, RAD52 anneal inh -1.2, PglD inh -3.7 and RAD54 branch -14.1.
Screening NC(=O)c1cc(C(=O)c2cccc(Cl)c2Cl)c[nH]1 returned Ecoli rRNA inh -48.1* and RAD52 anneal inh -2.5.
Screening CCCCNC(=O)CCC(=O)Nc1ccc2nc(N3CCN(C)CC3)cc(C)c2c1 returned Cneo AK release 0.9, Ecoli rRNA inh 5.8, RAD52 anneal inh -1.8, PglD inh -5.6 and RAD54 branch 5.9.
CCCNC(=O)N1CC2(CN(S(=O)(=O)CC)C2)c2c(n(C)c3cc(OC)ccc23)[C@H]1CO was read as Ecoli rRNA inh -4.7 and RAD52 anneal inh -1.9.
For CNC[C@H]1Oc2cc(Br)ccc2S(=O)(=O)N([C@H](C)CO)C[C@H]1C the results were Cneo AK release 90.7*!, Ecoli rRNA inh -0.6, RAD52 anneal inh -11.3, PglD inh -4.1 and RAD54 branch -7.4.
`Cc1noc(C)c1S(=O)(=O)N(C)C[C@@H]1Oc2c(NC(=O)c3cnccn3)cccc2C(=O)N([C@@H](C)CO)C[C@@H]1C` gave Cneo AK release 114.0*, Ecoli rRNA inh -3.5, RAD52 anneal inh -4.6, PglD inh 4.2 and RAD54 branch -1.3.
For COc1cccc(C(=O)N[C@H](C(=O)N2CCC[C@H]2C(=O)NCCc2ccccc2Cl)c2ccccc2)c1 the results were Ecoli rRNA inh -33.6* and RAD52 anneal inh 8.1.
For CCn1c2c(c(=N)c3c1CCC3)CCCC2 the results were Cneo AK release 9.2, Ecoli rRNA inh 9.5, RAD52 anneal inh -6.5, PglD inh -2.2 and RAD54 branch -4.9.
COc1ccc(-c2cc(C(=O)N(C)Cc3nc4ccccc4c(=O)[nH]3)c3ccccc3n2)cc1OC was read as Cneo AK release -0.4, Ecoli rRNA inh -13.3, RAD52 anneal inh -13.1, PglD inh -2.5 and RAD54 branch 11.2.
O=C(NC1CCCC1)[C@H]1N[C@H]2c3ccc(-c4cccc(F)c4)c(=O)n3C[C@H]2[C@@H]1CO was read as Ecoli rRNA inh -1.1 and RAD52 anneal inh 57.8*.
